Usually IC50 stands for the concentration that gives 50% inhibition. By EC50 is commonly meant the midpoint of the concentration-response curve. For orientation: CC50 means the concentration that lowers cell viability or growth by half.

Series [1] addresses T1, Neuraminidase (Influenza A virus, UniProt B4URF0). Further details: species or system chicken/china/1220/2012(H5N1).
The target in series [2] is T1, Neuraminidase. Further details: species or system duck/Guangdong/674/2014(H5N6).
Series [3] concerns Influenza A virus. The series can be described thus: Antiviral activity against influenza A virus chicken/china/1220/2012(H5N1) infected in chicken embryo fibroblasts assessed as reduction in viral cytopathic effect preincubated with virus for 1 hr followed by viral infection measured after 2 days by CCK-8 assay. It is filed as functional, organism-based.
Series [4] has as its system Influenza A virus. The series can be described thus: Antiviral activity against influenza A virus duck/Guangdong/674/2014(H5N6) infected in chicken embryo fibroblasts assessed as reduction in viral cytopathic effect preincubated with virus for 1 hr followed by viral infection measured after 2 days by CCK-8 assay. It is filed as functional, organism-based. On the technique in general: Damage to the host cells serves as the signal in cytopathic effect assays.

Series [5] can be described thus: Cytotoxicity against chicken embryo fibroblasts assessed as reduction in cell viability after 2 days by CCK-8 assay. The series is classed as cell-based, Gallus gallus, Fibroblast. An outline of the steps: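 Chicken embryo fibroblasts grown 24 h at 37 °C, then exposed without virus to compounds dissolved in water and serially diluted 3-fold in DMEM. Incubation was at 37 °C under 5% CO₂, with viability read by CCK-8 at 2 days. CC₅₀, the concentration giving a 50% drop in viability, was fitted from the concentration curve.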
(In general: Formazan colour is commonly taken as a measure of viable cells.)

Series [6] has as its system Influenza A virus. Put plainly: Antiviral activity against influenza A virus chicken/china/1220/2012(H5N1) infected in chicken embryo fibroblasts assessed as effect on embryo survival at 10 mmol/L preincubated with virus for 1 hr followed by viral infection measured after […]. It is filed as functional, organism-based.
In series [7] the test system is Influenza A virus. Put plainly: Antiviral activity against influenza A virus chicken/china/1220/2012(H5N1) infected in chicken embryo fibroblasts assessed as effect on embryo survival at 2.5 mmol/L preincubated with virus for 1 hr followed by viral infection measured after […]. It is filed as functional, organism-based.
For series [8], the system named is Influenza A virus. The series can be described thus: Antiviral activity against influenza A virus chicken/china/1220/2012(H5N1) infected in chicken embryo fibroblasts assessed as effect on embryo survival at 0.625 mmol/L preincubated with virus for 1 hr followed by viral infection measured after […]. The series is classed as functional, organism-based.
Series [9] has as its system Influenza A virus. Put plainly: Antiviral activity against influenza A virus chicken/china/1220/2012(H5N1) infected in chicken embryo fibroblasts assessed as effect on embryo survival at 0.15625 mmol/L preincubated with virus for 1 hr followed by viral infection measured after […]. The series is classed as functional, organism-based.
Series [10] has as its system Influenza A virus. Put plainly: Antiviral activity against influenza A virus chicken/china/1220/2012(H5N1) infected in chicken embryo fibroblasts assessed as effect on embryo survival at 0.0390625 mmol/L preincubated with virus for 1 hr followed by viral infection measured after […]. It is filed as functional, organism-based.
In series [11] the test system is Influenza A virus. The series can be described thus: Antiviral activity against influenza A virus duck/Guangdong/674/2014(H5N6) infected in chicken embryo fibroblasts assessed as effect on embryo survival at 10 mmol/L preincubated with virus for 1 hr followed by viral infection measured after […]. The series is classed as functional, organism-based.
Series [12] concerns Influenza A virus. The series can be described thus: Antiviral activity against influenza A virus duck/Guangdong/674/2014(H5N6) infected in chicken embryo fibroblasts assessed as effect on embryo survival at 2.5 mmol/L preincubated with virus for 1 hr followed by viral infection measured after […]. It is filed as functional, organism-based.
Series [13] relates to Influenza A virus. The series can be described thus: Antiviral activity against influenza A virus duck/Guangdong/674/2014(H5N6) infected in chicken embryo fibroblasts assessed as effect on embryo survival at 0.625 mmol/L preincubated with virus for 1 hr followed by viral infection measured after […]. The series is classed as functional, organism-based.
The test system of series [14] is Influenza A virus. Put plainly: Antiviral activity against influenza A virus duck/Guangdong/674/2014(H5N6) infected in chicken embryo fibroblasts assessed as effect on embryo survival at 0.15625 mmol/L preincubated with virus for 1 hr followed by viral infection measured after […]. It is filed as functional, organism-based.
Series [15] deals with Influenza A virus. Put plainly: Antiviral activity against influenza A virus duck/Guangdong/674/2014(H5N6) infected in chicken embryo fibroblasts assessed as effect on embryo survival at 0.0390625 mmol/L preincubated with virus for 1 hr followed by viral infection measured after […]. The series is classed as functional, organism-based.

Activity calls are given as the source filed them. No cut-off for these calls is given here.

T1 sequence (B4URF0 whole entry): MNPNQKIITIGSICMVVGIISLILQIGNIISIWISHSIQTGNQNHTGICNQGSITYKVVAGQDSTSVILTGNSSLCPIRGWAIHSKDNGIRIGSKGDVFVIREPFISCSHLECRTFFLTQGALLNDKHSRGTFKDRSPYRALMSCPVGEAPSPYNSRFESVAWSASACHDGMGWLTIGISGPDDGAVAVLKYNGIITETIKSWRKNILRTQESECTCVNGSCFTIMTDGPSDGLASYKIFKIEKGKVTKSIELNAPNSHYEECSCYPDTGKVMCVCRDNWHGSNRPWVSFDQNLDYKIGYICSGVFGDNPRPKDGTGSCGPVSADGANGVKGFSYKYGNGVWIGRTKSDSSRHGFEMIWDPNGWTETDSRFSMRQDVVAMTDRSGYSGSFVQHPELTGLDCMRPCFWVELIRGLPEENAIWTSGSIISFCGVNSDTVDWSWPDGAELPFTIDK

With `CCC(CC)O[C@@H]1C=C(C(=O)NCc2ccc(F)cc2Cl)C[C@H](N)[C@H]1NC(C)=O`, the figures for the IC50 in series [1] and in [2] were 3.91 µM and 19.4 µM, respectively.

In the case of `CCC(CC)O[C@@H]1C=C(C(=O)NCc2ccc(Br)cc2)C[C@H](N)[C@H]1NC(C)=O`, the IC50 was 2.07 µM in series [1] and 6.01 µM in series [2].

On to `CCC(CC)O[C@@H]1C=C(C(=O)NCc2ccc(OC)cc2)C[C@H](N)[C@H]1NC(C)=O`, for which the IC50 in series [1] and in series [2] was over 40 µM throughout.

`CCC(CC)O[C@@H]1C=C(C(=O)N[C@H](C(=O)O)C(C)C)C[C@H](N)[C@H]1NC(C)=O` [listing 1 of 2 here]: the IC50 was found to be 0.342 µM in [1] and 0.304 µM in series [2].

For the molecule `CCC(CC)O[C@@H]1C=C(C(=O)NCc2ccccc2F)C[C@H](N)[C@H]1NC(C)=O`, the IC50 in [1] was determined as 6.26 µM; in series [2], 14.7 µM.

For `CCC(CC)O[C@@H]1C=C(C(=O)NCC(=O)O)C[C@H](N)[C@H]1NC(C)=O`, the half-inhibitory concentration (IC50) in series [1] is 2.53 µM; in series [2], 2.16 µM.

As for `CCC(CC)O[C@@H]1C=C(C(=O)NCc2ccc(-c3ccccc3)cc2)C[C@H](N)[C@H]1NC(C)=O`, the IC50 turned out to be 0.96 µM in [1] and 0.99 µM in series [2].

As for `CCC(CC)O[C@@H]1C=C(C(=O)NCc2ccc(-c3cccs3)cc2)C[C@H](N)[C@H]1NC(C)=O`, the IC50 in series [1] turned out to be 7.75 µM; in series [2] it was 10.9 µM.

Consider `CCC(CC)O[C@@H]1C=C(C(=O)Nc2ccc(F)cc2)C[C@H](N)[C@H]1NC(C)=O`, for which the figures for the IC50 in series [1] and in [2] were 11.7 µM and 16.3 µM, respectively.

With `CCC(CC)O[C@@H]1C=C(C(=O)NCc2ccc(F)cc2)C[C@H](N)[C@H]1NC(C)=O`, the IC50 worked out at 0.94 µM in series [1] and 2.78 µM in series [2].

Take `CCC(CC)O[C@@H]1C=C(C(=O)N[C@@H](C(=O)O)C(C)C)C[C@H](N)[C@H]1NC(C)=O`: the IC50 in series [1] was 0.0883 µM; in series [2], 0.0967 µM. The EC50 in series [3] is 4.26 µM; in series [4], 1.31 µM. Further, the CC50 at 48 h in [5] is over 1000 µM. The result in [6] and in series [11] was Active. The outcome in [7], in [8], in series [9], in [10], in series [12] and in series [13] was inactive. Also, the result in [14] and in series [15] was inactive.

As to `C=CCNC(=O)C1=C[C@@H](OC(CC)CC)[C@H](NC(C)=O)[C@@H](N)C1`, the IC50 in [1] stood at 5.03 µM; in series [2], 0.41 µM.

`CCC(CC)O[C@@H]1C=C(C(=O)NCCN2CCOCC2)C[C@H](N)[C@H]1NC(C)=O`: the IC50 was 4.24 µM in series [1] and 12.1 µM in series [2].

For the molecule `CCC(CC)O[C@@H]1C=C(C(=O)NCc2ccccc2)C[C@H](N)[C@H]1NC(C)=O`, the IC50 in [1] was determined as 9.87 µM; in series [2] it was 19.9 µM.

For the molecule `CCC(CC)O[C@@H]1C=C(C(=O)N[C@H](C)C(=O)O)C[C@H](N)[C@H]1NC(C)=O`, the 50% inhibitory concentration (IC50) in [1] was 1.35 µM; in series [2], 1.07 µM.

For `CCC(CC)O[C@@H]1C=C(C(=O)Nc2ccc(N3CCOCC3=O)cc2)C[C@H](N)[C@H]1NC(C)=O`, the values for the IC50 in series [1] and in [2] were 1.46 µM and 2.27 µM, respectively.

For the molecule `CCC(CC)O[C@@H]1C=C(C(=O)NCc2ccc(C(F)(F)F)cc2)C[C@H](N)[C@H]1NC(C)=O`, the IC50 in [1] turned out to be 10.9 µM; in series [2] it was 8.78 µM.

Consider `CCC(CC)O[C@@H]1C=C(C(=O)NCc2cccc(F)c2)C[C@H](N)[C@H]1NC(C)=O`, for which the IC50 turned out to be 5.09 µM in series [1] and 11.4 µM in series [2].

Take `CCC(CC)O[C@@H]1C=C(C(=O)N[C@H](C(=O)O)C(C)C)C[C@H](N)[C@H]1NC(C)=O` [listing 2 of 2 here]: the IC50 stood at 0.135 µM in [1] and 0.248 µM in [2].

`CCC(CC)O[C@@H]1C=C(C(=O)NCc2ccc(-c3ccsc3)cc2)C[C@H](N)[C@H]1NC(C)=O`: the IC50 was 29.8 µM in series [1] and over 40 µM in [2].

Take `CCC(CC)O[C@@H]1C=C(C(=O)NCc2cc(F)cc(F)c2)C[C@H](N)[C@H]1NC(C)=O`: the results for the IC50 in [1] and in [2] were 2.22 µM and 10.4 µM, respectively.

Take `CCC(CC)O[C@@H]1C=C(C(=O)NCCc2cccc(F)c2)C[C@H](N)[C@H]1NC(C)=O`: the half-maximal inhibitory concentration (IC50) in [1] came out at 15.2 µM; in series [2], 32.5 µM.

For `CCC(CC)O[C@@H]1C=C(C(=O)NCCc2ccccc2F)C[C@H](N)[C@H]1NC(C)=O`, the IC50 came to 3.17 µM in series [1] and 5.12 µM in series [2].

In the case of `CCC(CC)O[C@@H]1C=C(C(=O)N(C)CCc2cccc(F)c2)C[C@H](N)[C@H]1NC(C)=O`, the IC50 in series [1] was determined as 2.65 µM; in series [2], 2.51 µM.

For `CCC(CC)O[C@@H]1C=C(C(=O)NCc2cccc(Cl)c2)C[C@H](N)[C@H]1NC(C)=O`, the results for the IC50 in [1] and in [2] were 3.02 µM and 7.86 µM, respectively.

Regarding `CCC(CC)O[C@@H]1C=C(C(=O)N[C@@H](C)C(=O)O)C[C@H](N)[C@H]1NC(C)=O`, the figures for the IC50 in [1] and in series [2] were 2.2 µM and 1.28 µM, respectively.

In the case of `CCC(CC)O[C@@H]1C=C(C(=O)NCc2ccc(C)cc2)C[C@H](N)[C@H]1NC(C)=O`, the 50% inhibitory concentration (IC50) in series [1] came to 2.91 µM; in [2], 11 µM.

With `CCC(CC)O[C@@H]1C=C(C(=O)O)C[C@H](N)[C@H]1NC(C)=O` [OSELTAMIVIR CARBOXYLATE], the EC50 stood at 1.35 µM in [3] and 0.73 µM in series [4]. For the same molecule, the CC50 at 48 h in [5] is over 1000 µM. The result in series [9], in series [10], in series [11], in series [12], in series [13] and in [14] was inactive. Besides, in series [15], the result was inactive.
